Assay results from ChEMBL document CHEMBL4033659, “Novel lipid-mimetic prodrugs delivering active compounds to adipose tissue” (Eur J Med Chem, 2017).

Legend:
[1] = Drug uptake in C57BL mouse subcutaneous adipose tissue at 176 umol/kg administered with high fat diet after 2 weeks by HPLC/UV analysis; assay type: ADME; conditions: in vivo, po, 336 h
Summary of the method: (§1)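 Mice received the lipid-mimetic derivatives chronically for 2 weeks. Pterostilbene and its metabolites were then quantified in blood and organs, and values are reported as mean ± st. dev. across animals.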

[2] = test system: Liver; test: Drug uptake in C57BL mouse liver at 176 umol/kg administered with high fat diet after 2 weeks by HPLC/UV analysis; assay type: ADME, tissue-based; conditions: in vivo, po, 336 h; summary of the method: as §1
[3] = test system: Blood; test: Drug uptake in C57BL mouse bloodstream at 176 umol/kg administered with high fat diet after 2 weeks by HPLC/UV analysis; assay type: ADME, tissue-based; conditions: po, 336 h; summary of the method: as §1
[4] = molecular target: T1, Pancreatic triacylglycerol lipase (Sus scrofa, UniProt P00591); test: Prodrug conversion assessed as porcine pancreatic lipase-mediated formation of 1-(10-((4-(3,5-dimethoxystyryl)phenoxy)carbonylamino)decanoyloxy)-3-hydroxypropan-2-yl oleate, 10-((4-(3,5-dimethoxystyryl)phenoxy)carbonylamino)decanoic acid by measuring hydrolysis rate constant K1 by HPLC/UV analysis; assay type: ADME; conditions: pig
T1 sequence (P00591 whole entry): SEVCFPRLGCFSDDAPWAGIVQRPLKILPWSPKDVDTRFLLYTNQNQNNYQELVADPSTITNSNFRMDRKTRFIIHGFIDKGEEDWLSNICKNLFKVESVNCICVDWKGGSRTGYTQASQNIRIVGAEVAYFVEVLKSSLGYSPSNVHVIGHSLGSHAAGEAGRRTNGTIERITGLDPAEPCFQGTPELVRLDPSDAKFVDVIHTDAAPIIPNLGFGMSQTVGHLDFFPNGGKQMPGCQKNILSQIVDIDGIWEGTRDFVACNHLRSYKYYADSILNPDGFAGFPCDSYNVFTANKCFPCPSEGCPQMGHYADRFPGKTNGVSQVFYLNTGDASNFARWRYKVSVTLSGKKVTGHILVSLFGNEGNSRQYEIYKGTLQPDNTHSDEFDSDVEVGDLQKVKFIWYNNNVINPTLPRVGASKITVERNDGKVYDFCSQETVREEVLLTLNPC

[5] = Drug uptake in C57BL mouse visceral adipose tissue at 176 umol/kg administered with high fat diet after 2 weeks by HPLC/UV analysis; assay type: ADME; conditions: in vivo, po, 336 h; summary of the method: as §1
[6] = molecular target: T1, Pancreatic triacylglycerol lipase; test: Prodrug conversion assessed as porcine pancreatic lipase-mediated formation of 10-((4-(3,5-dimethoxystyryl)phenoxy)carbonylamino)decanoic acid by measuring hydrolysis rate constant K2 by HPLC/UV analysis; assay type: ADME; conditions: pig
[7] = molecular target: T1, Pancreatic triacylglycerol lipase; test: Prodrug conversion assessed as porcine pancreatic lipase mediated formation of 10-((4-(3,5-dimethoxystyryl)phenoxy)carbonylamino)decanoic acid by measuring hydrolysis rate constant by HPLC/UV analysis; assay type: ADME; conditions: pig
[8] = Drug uptake in C57BL mouse visceral adipose tissue assessed as retention time at 176 umol/kg administered with high fat diet after 2 weeks by HPLC/UV analysis; assay type: ADME; conditions: in vivo, po, 336 h
[9] = molecular target: T1, Pancreatic triacylglycerol lipase; test: Prodrug conversion assessed as porcine pancreatic lipase-mediated formation of 10-((4-(3,5-dimethoxystyryl)phenoxy)carbonylamino)decanoic acid by measuring hydrolysis rate constant K3 by HPLC/UV analysis; assay type: ADME; conditions: pig
[10] = molecular target: T1, Pancreatic triacylglycerol lipase; test: Prodrug conversion assessed as porcine pancreatic lipase-mediated formation of 1,3-dihydroxypropan-2-yl 10-((4-(3,5-dimethoxystyryl)phenoxy)carbonylamino)decanoate by measuring hydrolysis rate constant K2 by HPLC/UV analysis; assay type: ADME; conditions: pig
[11] = molecular target: T1, Pancreatic triacylglycerol lipase; test: Prodrug conversion assessed as porcine pancreatic lipase-mediated formation of 2-(10-((4-(3,5-dimethoxystyryl)phenoxy)carbonylamino)decanoyloxy)-3-hydroxypropyl oleate by measuring hydrolysis rate constant K1 by HPLC/UV analysis; assay type: ADME; conditions: pig

| Structure (SMILES) | Drug uptake [1] | Drug uptake [2] | Drug uptake [3] | K [4] | Drug uptake [5] | K [6] | K [7] | Retention time [8] | K [9] | K [10] | K [11] |
| --- | --- | --- | --- | --- | --- | --- | --- | --- | --- | --- | --- |
| CCCCCCCC/C=C\CCCCCCCC(=O)OCC(COC(=O)CCCCCCCCCNC(=O)Oc1ccc(/C=C/c2cc(OC)cc(OC)c2)cc1)OC(=O)CCCCCCC/C=C\CCCCCCCC (stereo not given) | Active | Active | Not Active | 3.24 h⁻¹ | Active | 46.8 h⁻¹ | 2.88 h⁻¹ |  |  |  |  |
| CCCCCCCC/C=C\CCCCCCCC(=O)OCC(COC(=O)CCCCCCC/C=C\CCCCCCCC)OC(=O)CCCCCCCCCNC(=O)Oc1ccc(/C=C/c2cc(OC)cc(OC)c2)cc1 | Active | Active | Not Active |  | Active |  |  | 5.8 to 6.5 min | 0.24 h⁻¹ | 9.49 h⁻¹ | 3.04 h⁻¹ |
